# Source: ChEMBL document CHEMBL5113397, “Identification, optimization, and biological evaluation of 3-O-β-chacotriosyl ursolic acid derivatives as novel SARS-CoV-2 entry inhibitors by targeting the prefusion state of spike protein” (Eur J Med Chem, 2022)
# Key:
# [1] = Cytotoxicity against human HEK293T cells overexpressing human ACE2 assessed as inhibition of cell growth incubated for 48 hrs by MTT assay; format: toxicity, cell-based, HEK-293T
# Outline: (§1)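 Monolayers of 293T-ACE2 or Vero E6 cells in DMEM with 10% FBS were PBS-rinsed and exposed to compounds for 48 h. MTT 0.5 mg/mL was then added for 4 h at 37 °C, formazan dissolved in DMSO, and absorbance read at 570 nm.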
# [2] = Cytotoxicity against African green monkey Vero E6 cells assessed as inhibition of cell growth incubated for 48 hrs by MTT assay; format: toxicity, cell-based, Vero C1008; settings: chlorocebus sabaeus; outline: as §1
# [3] = Selectivity index, ratio of CC50 for cytotoxicity against African green monkey Vero E6 cells to EC50 for antiviral activity against SARS-CoV-2 Wuhan-Hu-1 infected African green monkey Vero E6 cells; format: toxicity, cell-based, Vero C1008; settings: read-out: Ratio CC50/EC50
# [4] = test system: SARS-CoV-2; experiment: Antiviral activity against SARS-CoV-2 Wuhan-HU-1 infected African green monkey Vero E6 cells assessed as reduction in N-protein expression at 0.55 to 15 uM by indirect immunofluorescence assay; format: functional, organism-based; settings: Severe acute respiratory syndrome coronavirus 2, dose 0.55-15 µM, DDE = dose-dependent effect
# [5] = test system: SARS-CoV-2; experiment: Antiviral activity against pseudovirus SARS-CoV-2 spike protein expressed in human HEK293T cells assessed as inhibition of spike protein S2 subunit mediated membrane fusion in African green monkey Vero E6 cells at 2.5 to 20 uM incubated for 0.5 hr and measured after 24 hrs by inverted fluorescence microscopy; format: functional, organism-based; settings: Severe acute respiratory syndrome coronavirus 2, dose 2.5-20 µM, time 24.5 hrs, DDE = dose-dependent effect
# Outline: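 Effector HEK-293T cells were transfected with GFP/SARS-CoV-2 S plasmid, or an EGFP-only vector as control. They were treated with or without graded compound for 30 min, then overlaid on Vero-E6 target cells seeded 6 h before. After 24 h, three random fields were imaged by inverted fluorescence microscopy.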
# [6] = test system: SARS-CoV-2; experiment: Antiviral activity against SARS-CoV-2 Wuhan-HU-1 infected African green monkey Vero E6 cells preincubated for 1 hrs followed by incubation with virus 1 hr and measured after 24 hrs by fluorescence assay; format: functional, organism-based; settings: Severe acute respiratory syndrome coronavirus 2, Wuhan-HU-1, Vero C1008
# [7] = target: Spike glycoprotein (Severe acute respiratory syndrome coronavirus 2, UniProt P0DTC2); experiment: Binding affinity to SARS-CoV-2 Spike trimer protein by SPR analysis
# Outline: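 Compound photo-crosslinked onto the chip; recombinant S-trimer injected at a series of concentrations in PBST (0.1% Tween 20, pH 7.4). Run at 4 °C, 600 s association, 360 s dissociation, 0.5 µL/s flow. Chip regenerated with glycine-HCl pH 2.0; KD from the SPR signals.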
Compound,CC50 at 48 h [1] [µM],CC50 at 48 h [2] [µM],selectivity ratio [3],Activity [4],inhibition [5],EC50 [6] [µM],Kd [7] [µM]
C[C@H]1[C@H](C)CC[C@]2(C(=O)NCc3ccccc3)CC[C@]3(C)C(=CC[C@@H]4[C@@]5(C)CC[C@H](O[C@@H]6O[C@H](CO)[C@@H](O[C@@H]7O[C@@H](C)[C@H](O)[C@@H](O)[C@H]7O)[C@H](O)[C@H]6O[C@@H]6O[C@@H](C)[C@H](O)[C@@H](O)[C@H]6O)C(C)(C)[C@@H]5CC[C@]43C)[C@H]12,> 100,,,,,,
COc1cccc(OC)c1NC(=O)[C@]12CC[C@@H](C)[C@H](C)[C@H]1C1=CC[C@@H]3[C@@]4(C)CC[C@H](O[C@@H]5O[C@H](CO)[C@@H](O[C@@H]6O[C@@H](C)[C@H](O)[C@@H](O)[C@H]6O)[C@H](O)[C@H]5O[C@@H]5O[C@@H](C)[C@H](O)[C@@H](O)[C@H]5O)C(C)(C)[C@@H]4CC[C@@]3(C)[C@]1(C)CC2,> 100,> 100,> 48.8,Dde,Dde,2.05,0.78
COc1ccc(CNC(=O)[C@]23CC[C@@H](C)[C@H](C)[C@H]2C2=CC[C@@H]4[C@@]5(C)CC[C@H](O[C@@H]6O[C@H](CO)[C@@H](O[C@@H]7O[C@@H](C)[C@H](O)[C@@H](O)[C@H]7O)[C@H](O)[C@H]6O[C@@H]6O[C@@H](C)[C@H](O)[C@@H](O)[C@H]6O)C(C)(C)[C@@H]5CC[C@@]4(C)[C@]2(C)CC3)cc1,> 100,,,,,,
COc1ccccc1NC(=O)[C@]12CC[C@@H](C)[C@H](C)[C@H]1C1=CC[C@@H]3[C@@]4(C)CC[C@H](O[C@@H]5O[C@H](CO)[C@@H](O[C@@H]6O[C@@H](C)[C@H](O)[C@@H](O)[C@H]6O)[C@H](O)[C@H]5O[C@@H]5O[C@@H](C)[C@H](O)[C@@H](O)[C@H]5O)C(C)(C)[C@@H]4CC[C@@]3(C)[C@]1(C)CC2,43.3,> 100,> 42,,,2.38,13.9
